From paper PMC7276679 (Acta Pharmaceutica Sinica. B, 2019) come the findings set out here.

The data set is classed as in vivo, Sprague-Dawley rats. The conditions noted are these: 5 mg/kg p.o. The method, boiled down:
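8-week-old male WT and CRISPR/Cas9 Slco1b2 KO SD rats, fasted 12 h, given the OATP1B2 probe substrate as a CMC-Na suspension intragastrically. Plasma underwent ethyl acetate liquid–liquid extraction with mebendazole internal standard, then positive-ESI LC–MS/MS. Parameters were derived by non-compartmental analysis.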

Turning to `O=C(O)C[C@H](O)C[C@H](O)/C=C/c1c(C2CC2)nc2ccccc2c1-c1ccc(F)cc1` [pitavastatin, Pitavastatin], under “KO vs WT rats”, the “decrease of CL/F in KO rats compared with WT rats” value was 38.5%, the “decrease of Vd/F in KO rats compared with WT rats” value is 39.8%, the “increase of AUC0–24 h in KO rats compared with WT rats” value was 68.8% and the “increase of AUC0–inf in KO rats compared with WT rats” value is 68.8%. In addition, for the setting “male, Sprague-Dawley, rat, plasma, po, 5 mg/kg, AUC0–inf, Slco1b2 KO male rats, mean ± SD, n = 6”, the AUC(0-inf) amounted to 3440 ± 1050 ng·h/mL. Where the note is “male, Sprague-Dawley, rat, plasma, po, 5 mg/kg, AUC0–t, Slco1b2 KO male rats, mean ± SD, n = 6”, this molecule registered an AUC(0-t) of 3410 ± 1040 ng·h/mL. The CL/F (male, Sprague-Dawley, rat, plasma, po, 5 mg/kg, CL/F, Slco1b2 KO male rats, mean ± SD, n = 6) was 26 mL/min/kg. Also, the Cmax (male, Sprague-Dawley, rat, plasma, po, 5 mg/kg, Cmax, Slco1b2 KO male rats, mean ± SD, n = 6) was found to be 1000 ± 336 ng/mL. The molecule further yielded an MRT last (male, Sprague-Dawley, rat, plasma, po, 5 mg/kg, MRT0–t, Slco1b2 KO male rats, mean ± SD, n = 6) of 3.65 ± 0.89 h. The Tmax (male, Sprague-Dawley, rat, plasma, po, 5 mg/kg, Tmax, Slco1b2 KO male rats, mean ± SD, n = 6) was 2.08 ± 0.97 h. This molecule also showed a Vd/F (male, Sprague-Dawley, rat, plasma, po, 5 mg/kg, Vd/F, Slco1b2 KO male rats, mean ± SD, n = 6) of 6.58 ± 1.9 L/kg. Further, the half-life (male, Sprague-Dawley, rat, plasma, po, 5 mg/kg, t1/2, Slco1b2 KO male rats, mean ± SD, n = 6) is 2.92 ± 0.43 h.

As usually defined, the AUC(0-inf) is total exposure, with the tail of the curve extrapolated. Read a low AUC(0-inf) as low exposure. Broadly, the AUC(0-t) is the area under the concentration-time curve up to a stated or last time point. Low values mean low exposure, high ones high exposure. For orientation: CL/F means the apparent clearance, not corrected for the fraction that reaches the circulation. By Cmax is commonly meant the highest concentration seen after dosing. As a reminder, the MRT last is the average time that molecules of a dose stay in the body. Broadly, the Tmax is the time from dosing to the highest level. What is called Vd/F is the apparent distribution volume after extravascular dosing. The term half-life denotes the time in which the quantity being followed falls by half. A higher half-life goes with slow decline.
